Screening data (PubChem)
Not all results are given here.
Apaf1 activ – activators of human Apaf-1 apoptosome, primary screen, biochemical, DEVD-Rh110 fluorescence, uHTS. Apaf-1 apoptosome caspase-3 activation; active compounds read low. activity change, negative = activation, % at 20 µM. 330,000 compounds, 0.31% hits;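 active = activity change at or below -40% at 20 µM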
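System: Reconstituted apoptosome of Apaf-1, cytochrome c, caspase-9, procaspase-3 | Reagent: dATP, cytochrome c, and (Z-DEVD)2-Rh110 caspase-3 substrate | Times: 30 min compound preincubation and 50 min reaction, both room temperature | Detection: Caspase-3-released Rh110 fluorescence, 540 nm emission, 480 nm excitation | Measure: Caspase-3 activity via Apaf-1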
Rh110 interf act – Rh110 fluorescence interference by putative Apaf-1 activators, confirmation, artefact control for Apaf-1 activator project, biochemical, 20 µM; shares compounds with Apaf1 activ; quenched caspase reaction, Ex480/Em540; fluorescence interference (activity change), % at 20 µM, hits read low; 980 tested, under 10 active; AID 504616, 2011;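 active = mean activity change at or below -40% when tested at 20 µM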
Apaf-1 act conf2 – Apaf-1 activators, single-dose retest, confirmation, biochemical, fluorescence, DEVD-Rh110, 20 µM; reconstituted apoptosome caspase-3 activity; active compounds read low; shares compounds with Apaf1 activ; activity change, negative = activation, % at 20 µM; 980 compounds, 5% hits;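 active = mean activity change at or below -40%, meaning activation of 40% or more, at 20 µM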
Of the large screens only hits and unclear results are named; the others gave an inactive call (follow-up assays come after a bar, where shown).

CN(C)S(=O)(=O)c1ccc(NC(=O)CN2CCCC2c2ccc3c(c2)OCCCO3)cc1 (centres undefined)	none
COc1ccc(-c2nc(C(=O)NCC3CCCO3)cc3c2[nH]c2ccccc23)cc1 (centres undefined)	Apaf1 activ -224 | Rh110 interf act inactive | Apaf-1 act conf2 inactive
CC(C)n1ncc2c(C(=O)Nc3ccc(S(N)(=O)=O)cc3)cc(C3CC3)nc21	none
Cc1ccc(C(=O)NC(C(=O)Nc2ccccc2)c2ccccc2)cc1 (centres undefined)	Apaf1 activ -54.7 | Rh110 interf act inactive | Apaf-1 act conf2 inactive
CC[C@@H](C)[C@@H]1CN([C@@H](CN2CCC[C@H]2CN2C(N)=NC[C@H]2CC(C)C)C(C)C)C(=N)N1CCc1ccc(Cl)c(Cl)c1	none
COc1ccc2c(c1)CC/C(=C\Nc1ccc3c(c1)OCO3)C2=O	none
Cc1cc(-c2ccc(N=Nc3c(S(=O)(=O)O)cc4cc(S(=O)(=O)O)cc(N)c4c3O)c(C)c2)ccc1N=Nc1c(S(=O)(=O)O)cc2cc(S(=O)(=O)O)cc(N)c2c1O	none
CCOc1cc(/C=C2/C(=O)N(c3ccccc3)N=C2C)ccc1OC(=O)c1ccco1	none
COc1ccc(-c2nc(-c3ccccc3)c(-c3cccs3)[nH]2)cc1OC	Apaf1 activ -373 | Rh110 interf act inactive | Apaf-1 act conf2 inactive
OC(CN1CCN(c2ccccc2)CC1)c1ccc2c(c1)CCN2 (centres undefined)	Apaf1 activ -459.9 | Rh110 interf act inactive | Apaf-1 act conf2 inactive
Cc1nc2ccc3nc(NC(=O)c4ccc(S(=O)(=O)N5CCOCC5)cc4)sc3c2s1	Apaf1 activ -80 | Rh110 interf act inactive | Apaf-1 act conf2 inactive
Cc1ccc(SCc2cc(-c3ccc(Cl)cc3)no2)cc1	none
CCOc1cc(/C=C2\C(=O)N(CCC#N)N=C2C)ccc1OCC(N)=O	none
CCc1ccc(NC(=S)Nc2cccc3cnccc23)cc1	none
Cc1cc2nc(SCC(=O)Nc3nonc3C)c3c(c2cc1C)CCCC3	Apaf1 activ -48 | Rh110 interf act inactive | Apaf-1 act conf2 inactive
COCCNc1nc(C)cc(-c2cc(C(=O)Nc3ccccc3)on2)n1	Apaf1 activ -53 | Rh110 interf act inactive | Apaf-1 act conf2 inactive
NC(=O)C1(N2CCCCC2)CCN(C(=S)Nc2cccc(Cl)c2)CC1	Apaf1 activ -43 | Rh110 interf act inactive | Apaf-1 act conf2 inactive
CCC(=O)N(C1=C(NC)C(=O)c2ccccc2C1=O)C(C)C	none
Cc1ccc(Sc2cc(Cl)nc(N)n2)cc1	Apaf1 activ -387 | Rh110 interf act inactive | Apaf-1 act conf2 inactive
Cc1c(N=Cc2cc3c(cc2[N+](=O)[O-])OCO3)cccc1[N+](=O)[O-]	none
O=C(N/N=C/c1ccc(-c2ccccc2[N+](=O)[O-])o1)c1cccnc1	none
CSc1nc2c(c(=O)[nH]c(=O)n2C)n1Cc1ccccc1	Apaf1 activ -48 | Rh110 interf act inactive | Apaf-1 act conf2 inactive
Cc1ccc(NC(=O)CN2C(=O)S/C(=C/c3ccc(-c4cc(C(=O)O)ccc4C)o3)C2=O)cc1C	none
CCc1ccccc1N1CSC2=C(C#N)C(c3cc(OC)c(OC)cc3OC)CC(=O)N2C1 (centres undefined)	none
O=C1c2ccccc2C(O)N1Cc1cccs1 (centres undefined)	Apaf1 activ -41 | Rh110 interf act inactive | Apaf-1 act conf2 inactive
CCN(CC)CCn1c(SCC(=O)Nc2ccc3c(c2)CCC3)nc2ccccc2c1=O	none
N#CC1=C(N)C(C#N)(C#N)[C@H](c2ccoc2)[C@H]2CN(Cc3ccccc3)CC=C12	none
COc1ccc(/C=N/Nc2cc(C)nc3ccc(OC)cc23)c(OC)c1	none
CCOc1ccc(-c2nnc(-c3ccncc3)o2)cc1	Apaf1 activ -421 | Rh110 interf act inactive | Apaf-1 act conf2 inactive
O=C1c2ccccc2-c2nnc(-c3ccc(O)cc3)cc21	none
C#CCOCCOCCOCCNc1nc(N2CCN(C(=O)[C@H]([C@@H](C)CC)n3cc([C@@H](N)CC(C)C)nn3)CC2)nc(N2CCN(C(=O)[C@H](Cc3cc4ccccc4[nH]3)n3cc([C@@H](N)Cc4ccc(O)cc4)nn3)CC2)n1	none
CCCCCCCCCCOC(=O)Cn1c(COc2ccccc2C)[n+](C)c2ccccc21	none
